Experimental data: ChEMBL document CHEMBL1130014, “Mixed bis(thiosemicarbazone) ligands for the preparation of copper radiopharmaceuticals: synthesis and evaluation of tetradentate ligands containing two dissimilar thiosemicarbazone functions” (J Med Chem, 1997)

Assays:
Rattus norvegicus [1] = species: Rattus norvegicus; experiment: […] uptake of compound was determined in rat brain at 120 min following femoral injection of radiotracer; type: functional
Procedure, shortened: (§1)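 Sprague–Dawley rats under ether anesthesia received the ⁶⁷Cu complex (~2 µCi in 0.2 mL) into the femoral vein. Dosing solution was saline with ca. 5% ethanol and ≤0.5% DMSO, filtered at 0.2 µm, with radiochemical purity by silica TLC (ethanol). Organ radioactivity is expressed as % injected dose per organ. Mean ± SD, three rats per time point.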

Rattus norvegicus [2] = species: Rattus norvegicus; experiment: […] uptake of compound was determined in rat heart at 1 min following femoral injection of radiotracer; type: functional, Myocardium; procedure, shortened: as §1
Rattus norvegicus [3] = species: Rattus norvegicus; experiment: […] uptake of compound was determined in rat heart at 120 min following femoral injection of radiotracer; type: functional, Myocardium; procedure, shortened: as §1
Rattus norvegicus [4] = species: Rattus norvegicus; experiment: […] uptake of compound was determined in rat brain at 1 min following femoral injection of radiotracer; type: functional; procedure, shortened: as §1
Rattus norvegicus [5] = species: Rattus norvegicus; experiment: […] uptake of compound was determined in rat heart at 5 min following femoral injection of radiotracer; type: functional, Myocardium; procedure, shortened: as §1
Rattus norvegicus [6] = species: Rattus norvegicus; experiment: […] uptake of compound was determined in rat brain at 5 min following femoral injection of radiotracer; type: functional; procedure, shortened: as §1
Albumin = Albumin (Homo sapiens, UniProt P02768); experiment: Binding of compound in order to assess the amount of free (non-albumin-associated) radiotracer present in solutions of human serum albumin (35 mg/mL saline)
Sequence of Albumin (P02768 whole entry): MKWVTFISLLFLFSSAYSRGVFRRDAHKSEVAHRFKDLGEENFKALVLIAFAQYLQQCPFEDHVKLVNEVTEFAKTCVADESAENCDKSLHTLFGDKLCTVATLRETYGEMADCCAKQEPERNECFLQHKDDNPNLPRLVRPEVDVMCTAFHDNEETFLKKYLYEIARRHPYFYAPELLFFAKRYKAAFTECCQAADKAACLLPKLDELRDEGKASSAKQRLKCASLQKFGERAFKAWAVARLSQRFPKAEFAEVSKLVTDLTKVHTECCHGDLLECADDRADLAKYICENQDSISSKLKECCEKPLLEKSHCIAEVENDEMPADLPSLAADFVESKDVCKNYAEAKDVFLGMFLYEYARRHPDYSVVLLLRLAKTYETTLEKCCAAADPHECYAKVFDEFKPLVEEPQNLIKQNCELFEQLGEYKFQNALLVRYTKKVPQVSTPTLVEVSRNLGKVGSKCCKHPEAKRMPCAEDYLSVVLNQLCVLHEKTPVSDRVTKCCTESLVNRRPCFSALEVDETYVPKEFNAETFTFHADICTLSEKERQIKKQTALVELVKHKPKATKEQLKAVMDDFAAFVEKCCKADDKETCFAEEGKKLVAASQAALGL
Procedure, shortened: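 ⁶⁷Cu complex (1–2 µL per 1 mL) mixed into freshly prepared albumin in normal saline. Within 2 min, loaded into 30,000 Da NMWL centrifugal ultrafilters and spun at once at 1000g, 20 min, 20 °C, 45° fixed-angle rotor. Filtrate and unfiltered solution γ-counted. Free % is the protein filtrate/unfiltered ratio divided by the same ratio in protein-free saline, ×100. Mean ± SD of 6–12 measurements.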

[7] = molecular target: Serum albumin (Canis lupus familiaris) (UniProt P49822); experiment: Binding of compound in order to assess the amount of free (non-albumin-associated) radiotracer present in solutions of dog serum albumin (35 mg/mL saline)
Sequence of Serum albumin (Canis lupus familiaris) (P49822 whole entry, looked up): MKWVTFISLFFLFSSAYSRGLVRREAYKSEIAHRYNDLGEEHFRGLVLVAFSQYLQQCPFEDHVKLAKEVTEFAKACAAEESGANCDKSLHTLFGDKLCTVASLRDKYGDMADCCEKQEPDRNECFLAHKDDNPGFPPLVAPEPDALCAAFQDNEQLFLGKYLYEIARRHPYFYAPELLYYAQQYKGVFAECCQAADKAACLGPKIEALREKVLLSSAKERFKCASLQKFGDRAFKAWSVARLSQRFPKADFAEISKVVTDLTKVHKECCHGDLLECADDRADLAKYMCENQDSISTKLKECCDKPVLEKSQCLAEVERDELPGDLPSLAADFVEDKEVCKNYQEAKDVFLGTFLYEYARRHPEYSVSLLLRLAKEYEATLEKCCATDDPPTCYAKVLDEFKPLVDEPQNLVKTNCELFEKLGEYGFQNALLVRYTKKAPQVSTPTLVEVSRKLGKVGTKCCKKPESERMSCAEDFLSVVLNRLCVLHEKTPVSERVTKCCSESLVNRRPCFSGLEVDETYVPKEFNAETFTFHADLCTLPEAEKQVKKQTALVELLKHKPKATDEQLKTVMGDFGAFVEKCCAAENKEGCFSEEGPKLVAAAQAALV

Molecule | Dose (Rattus norvegicus [1]) | Dose (Rattus norvegicus [2]) | Dose (Rattus norvegicus [3]) | Dose (Rattus norvegicus [4]) | Dose (Rattus norvegicus [5]) | Dose (Rattus norvegicus [6]) | Free complex (Albumin) | Free complex [7]
C/N=C(\S)N/N=C/C(C)=N/N/C(S)=N/C | 3.2% | 2.7% | 3.3% | 3% | 3.4% | 3% |  | 
Copper complex of Propane-1,2-diylidene-N-amino-methylaminomethanethione-N-amino-dimethylaminomethanethione |  |  |  |  |  |  | 5.4% | 25.7%
Propyl glyoxal bis(thiosemicarbazone)(67Cu-n-PrTS) |  |  |  |  |  |  | 37% | 30.3%
C/N=C(\S)N/N=C/C(C)=N/N=C(/N)S | 1.1% | 2.73% | 2.03% | 1.4% | 2.44% | 1.37% |  | 
CC(/C=N/N=C(\S)N(C)C)=N\N=C(\N)S | 1.98% | 1.59% | 1.05% | 2.79% | 1.23% | 1.97% |  | 
C/N=C(\S)N/N=C(C)/C=N/N=C(/N)S | 1.67% | 2.84% | 2.59% | 1.72% | 2.86% | 1.81% |  | 
CC(/C=N/N=C(/N)S)=N\N=C(\N)S [PYRUVALDEHYDE BIS(THIOSEMICARBAZONE)(PTS)] |  | 2.8% |  | 0.46% | 2.3% | 0.29% |  | 
Copper complex of Propane-1,2-diylidene-N-thiourea-N-amino-methylaminomethanethione [listing 1 of 2 here] |  |  |  |  |  |  | 10.4% | 57.4%
C/N=C(\S)N/N=C(C)/C=N/N=C(\S)N(C)C | 1.63% | 1.43% | 0.89% | 2.76% | 1.27% | 1.8% |  | 
CC(/C=N/N=C(\S)N(C)C)=N\N=C(/S)N(C)C |  | 0.97% |  | 3.1% | 0.43% | 2.2% |  | 
Copper complex of Propane-1,2-diylidene-N-thiourea-N-amino-dimethylaminomethanethione |  |  |  |  |  |  | 17.2% | 57.6%
Copper complex of Propane-1,2-diylidene-N-thiourea-N-amino-methylaminomethanethione [listing 2 of 2 here] |  |  |  |  |  |  | 8.6% | 46.5%
